Compounds with a hit are over-represented: about 4.9% of the library has one in this group of screens.
STAT1 blocker: STAT1 signaling inhibition; NIH 3T3 STAT1-luciferase reporter, IFN-gamma, luminescence; inhibition, % at 5.5 µM; 200,000 compounds, 0.35% hits; AID 920;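 active = inhibition above a set limit, the mean inhibition across all tested compounds plus 3 SD, cut at about 34% in these data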
APP 5'UTR act: APP 5'UTR luciferase reporter activation; SH-SY5Y APP 5'UTR luciferase reporter, luminescence; zero percent = DMSO vehicle wells; activation, % at 2 µM; 190,000 compounds, 1% hits;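 active = activation above a set limit, based on mean plus 3 SD of controls, cut at about 140% in these data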
STAT3 act-1: activators of IL-6 induced STAT3 signaling; U3A cells, IL-6 STAT3-luciferase reporter, luminescence; 100% = signal with IL-6 EC80 alone; activation (% of control), % at 5.6 µM; 190,000 compounds, 0.91% hits;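 active = activation above the screen-wide mean of compound activation plus 3 SD, cut at about 130% in these data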
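Test system: STAT3-luciferase reporter U3A cells; Detection: reporter luminescence signal; Times: 1 h compound pre-exposure, 6 h IL-6 stimulation, 37 °C; Benchmarks: IL-6-only high control; Also added: IL-6 stimulus at 33 ng/mL final.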
STAT3 blocker: STAT3 signaling inhibition. U3A cells, IL-6 STAT3-luciferase reporter, luminescence; host cell line lacks STAT1. inhibition, % at 5.5 µM. AID 862. 190,000 compounds, 0.89% hits;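 active = inhibition above the mean inhibition across all screened compounds plus 3 SD, cut at about 44% in these data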
STAT1 act-1: increases IFN-gamma driven STAT1 reporter signal; NIH 3T3 STAT1-luciferase reporter, luminescence; 100% = IFN-gamma alone, no compound; activation (% of control), % at 5.5 µM; 200,000 compounds, 2.6% hits; AID 932;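 active = activation above the screen-wide mean activation plus 3 SD, cut at about 130% in these data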
NF-kB expr up: raises NF-kB expression in human neuronal cells; NF-kB reporter expression; active compounds read high; fold change at 12.5 µM; 190,000 compounds, 1.6% hits; in the data active = fold change above about 3.3
STAT3 act-2: confirmation of STAT3 signaling activators | AID 1267 | potentiation (% of control), % at 5.7 µM | 1,200 compounds, 64% hits | U3A STAT3-luciferase reporter, IL-6 potentiation, luminescence; U3A cells lack STAT1; 100 means same as IL-6 alone | shares compounds with STAT3 act-1;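 active = percent activation of the STAT3 luciferase reporter above a set limit taken from the earlier primary screen, cut at about 130% in these data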
NFkB act 2: counter-screen for STAT3 activators: NF-kappaB activation; shares compounds with STAT3 act-1; human cells, NF-kappaB reporter activation; activation (% of control), % at 5.7 µM; 1,200 compounds, 11% hits; AID 1309; in the data active = activation above about 120%;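 also: reporter induced by TNF-alpha stimulation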
STAT1 act-2: counter-screen for STAT3 activators: STAT1 activation; NIH 3T3 STAT1-luciferase reporter, IFN-gamma, luminescence; AID 1318; activation (% of control), % at 5.7 µM; shares compounds with STAT3 act-1; 1,200 compounds, 13% hits;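 active = activation above the solvent-only control well mean plus 3 SD, set per screening run, cut at about 120% in these data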
Each line names hits and unclear results; the compound was inactive in the other large screens (follow-up assays come after a bar, where shown).

Cc1ccc(C(=O)N2CCN3C(=O)c4ccccc4C23c2ccc(Cl)cc2)cc1 (centres undefined)	STAT3 act-1 559 | STAT3 act-2 487 | NFkB act 2 126 | STAT1 act-2 inactive
Cc1nc2c(-c3ccc(Cl)cc3)cnn2c2c1CCC2	STAT3 act-1 141.9 | STAT3 act-2 151.4 | NFkB act 2 inactive | STAT1 act-2 inactive
CCOC(=O)Cc1nc2ccccc2o1	none
CCCC(=O)Nc1cc(=O)n(C)c(=O)n1C	none
COc1cc(C#N)c(NC(=S)N2CCOCC2)cc1OC	none
COc1ccccc1-c1cc(C(=O)N/N=C/c2ccc(C)s2)c2ccccc2n1	STAT3 act-1 139 | STAT3 act-2 137 | NFkB act 2 inactive | STAT1 act-2 inactive
CCOc1ccc(-n2c(N)c(-c3nc4ccccc4[nH]3)sc2=S)cc1	none
COc1cccc(CC(=O)Nc2nc3ccccc3[nH]2)c1	none
CSc1nc2ccc(NC(=O)C3=NN(c4ccccc4)C(=O)CC3)cc2s1	STAT3 act-1 138.2 | STAT3 act-2 161.2 | NFkB act 2 inactive | STAT1 act-2 inactive
Cc1ccc(/C(N)=N/OC(=O)CCc2ccccc2)cc1	none
O=C(NCC1CCCO1)C1CC(c2ccccc2Cl)=NO1 (centres undefined)	none
O=C(Oc1ccc(N(Cc2cccs2)C2=NS(=O)(=O)c3ccccc32)cc1)c1ccccc1F	none
O=C1C=C(NCc2ccccc2)c2ccccc2C1=O	STAT3 act-1 146.0 | STAT3 act-2 inactive | NFkB act 2 inactive | STAT1 act-2 inactive
Cc1ccc(-c2nc(NCc3ccco3)c3ccccc3n2)cc1	STAT3 act-1 138.7 | STAT3 act-2 152.7 | NFkB act 2 inactive | STAT1 act-2 inactive
O=C(N/N=C1\CCCc2ccccc21)c1ccc([N+](=O)[O-])cc1	none
CC1COc2ccccc2N1C(=O)c1ccc(Cl)nc1 (centres undefined)	STAT3 act-1 145 | STAT3 act-2 136 | NFkB act 2 inactive | STAT1 act-2 inactive
Cn1c(-c2c(N)n(CCCc3ccccc3)c3nc4ccccc4nc23)nc2ccccc21	STAT3 act-1 151.7 | STAT3 act-2 136.2 | NFkB act 2 inactive | STAT1 act-2 inactive
Cn1c(Sc2ccc(Cl)cc2)c(C=O)c2ccccc21	STAT3 act-1 170 | STAT3 act-2 140 | NFkB act 2 inactive | STAT1 act-2 inactive
COc1ccc(OCC(=O)N/N=C2\CCc3ccccc32)cc1	none
O=C(CCc1ccc(S(=O)(=O)N2CCOCC2)cc1)OCc1nc2ccccc2s1	STAT3 act-1 141.8 | STAT3 act-2 146.6 | NFkB act 2 121.9 | STAT1 act-2 135.7
CC(=O)c1ccccc1NCC(=O)Nc1ccc(C)cc1	none
Oc1oc(-c2ccccc2)nc1C=Nc1cccc2ccccc12	STAT3 act-1 144 | STAT3 act-2 inactive | NFkB act 2 inactive | STAT1 act-2 inactive
COCCn1c(-c2ccc(Cl)cc2)cnc1SCC(=O)NCCc1ccc(OC)c(OC)c1	none
COc1ccc(NS(=O)(=O)c2cc([N+](=O)[O-])ccc2N/N=C\c2c(C)[nH]c3ccccc23)cc1	none (no result: APP 5'UTR act)
O=C(CCN1CCOCC1)N1CCc2c([nH]c3ccccc23)C1c1cccc(Cl)c1 (centres undefined)	STAT3 act-1 142 | STAT3 act-2 172 | NFkB act 2 inactive | STAT1 act-2 inactive
COc1ccc(-n2nnnc2SCc2nc3ccccc3s2)cc1	STAT3 act-1 146 | STAT3 act-2 138 | NFkB act 2 125 | STAT1 act-2 142
Clc1ccc2c(NCc3ccccn3)ncnc2c1	STAT3 act-1 140 | STAT3 act-2 137 | NFkB act 2 inactive | STAT1 act-2 inactive
COc1cc(NC(=O)c2ccc(Cl)cc2)c(OC)cc1Cl	STAT3 act-1 149 | STAT3 act-2 inactive | NFkB act 2 inactive | STAT1 act-2 inactive
CCOCCCn1c(SCc2nc3ccccc3s2)nc2ccccc2c1=O	none
O=C1N(c2ccccc2)C[C@@H]2C[C@@H](c3cc4ccccc4o3)N3CCC[C@@]123	STAT3 act-1 140.8 | STAT3 act-2 156.5 | NFkB act 2 inactive | STAT1 act-2 inactive
NC(CO)(CO)COCc1ccccc1	none
COc1ccc(-c2cn3cccnc3n2)cc1Br	none
O=C(c1ccco1)[C@@H]1[C@@H]2C(=O)N(c3ccc(F)cc3)C(=O)[C@@H]2[C@H]2C=Cc3ccccc3N21	none
COc1ccc(/C=c2\sc3nc(-c4ccccc4OC)nn3c2=O)c(OC)c1	STAT3 act-1 155.6 | STAT3 act-2 inactive | NFkB act 2 inactive | STAT1 act-2 inactive
COc1cc([N+](=O)[O-])ccc1N=Nc1c(N)[nH]n(-c2ccccc2)c1=O	none
Cc1ccc(-n2c(SCC(=O)Nc3ccc4cn[nH]c4c3)nnc2-c2ccco2)cc1	STAT3 act-1 149 | STAT3 act-2 143 | NFkB act 2 inactive | STAT1 act-2 inactive
COC(=O)c1cccc(C(=O)Nc2ccc(C)cc2Br)n1	STAT3 act-1 141 | STAT3 act-2 inactive | NFkB act 2 inactive | STAT1 act-2 inactive
O=C(Nc1cc(-c2nc3ccccc3s2)ccc1Cl)c1ccc2c(c1)OCO2	STAT3 act-1 138 | STAT3 act-2 137 | NFkB act 2 inactive | STAT1 act-2 127
O=C(O)c1ccc(Oc2c(C(F)(F)F)oc3cc(O)ccc3c2=O)cc1	none
COc1ccc(C)cc1NC(=O)CN1CCN(C/C=C/c2ccccc2)CC1	none
Cc1snc(S(=O)(=O)Cc2ccccc2Cl)c1C#N	none
O=C(N/N=C/c1ccc(Br)cc1)c1ccccc1-n1cccc1	STAT3 act-1 148 | STAT3 act-2 inactive | NFkB act 2 inactive | STAT1 act-2 inactive
FC(F)(F)c1nnc2c(Sc3ccccn3)nc3ccccc3n12	STAT3 act-1 141.3 | STAT3 act-2 146.2 | NFkB act 2 121.8 | STAT1 act-2 127.7
CC(C)c1csc(CN2CCN(Cc3ccc(F)cc3)C(CCO)C2)n1 (centres undefined)	none
O=C(NC(=S)N1CCCc2ccccc21)c1ccccc1	STAT3 act-1 166.5 | STAT3 act-2 148.6 | NFkB act 2 inactive | STAT1 act-2 inactive
CCn1c(=O)c(C(=O)Nc2ccccc2C)c(O)c2ccccc21	STAT3 act-1 140 | STAT3 act-2 141 | NFkB act 2 inactive | STAT1 act-2 inactive

From PubChem BioAssay
